This is an account of results in ChEMBL document CHEMBL3853360, “Combined Interactions with I1-, I2-Imidazoline Binding Sites and α2-Adrenoceptors To Manage Opioid Addiction” (ACS Med Chem Lett, 2016).

Calls of active or inactive are those of the source. No cut-off for these calls is given here.

The nature of test [1]: Reduction in morphine dependence expression in CD1 mouse assessed as inhibition of naloxone-precipitated forepaw tremor frequency at 10 mg/kg, ip administered acutely 15 mins prior to naloxone challenge relative to control. It is filed as functional, organism-based.
The next test has as its target Nischarin (Rattus norvegicus, UniProt Q4G017). In words: Displacement of [125I]-p-iodoclonidine from I1 receptor imidazoline binding site in Sprague-Dawley rat kidney cell membranes after 30 mins by liquid scintillation counting. Put shortly:
(§1)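 Radioligand competition binding with pKi determined by displacement. I1 sites: [125I]-p-iodoclonidine on rat kidney membranes. I2 sites: [3H]-2-BFI on rat brain membranes. α2-ARs: [3H]-RX821002 on rat brain membranes.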

Test [2] has as its system Mus musculus. Nature of the test: Reduction in morphine dependence acquisition in CD1 mouse assessed as inhibition of naloxone-precipitated forepaw tremor frequency at 5 mg/kg, ip administered 15 mins prior to each morphine challenge relative to control. In kind it is functional. The gist of the method:
(§2)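 Mice received i.p. test compound (5 or 10 mg/kg) 15 min before each of repeated morphine injections, with vehicle and morphine-only controls. Withdrawal was then precipitated with naloxone. Jumping frequency and somatic signs (rearing, forepaw tremor, teeth chattering; summed frequency) were scored and compared with the morphine group. Data are mean ± SEM of 6–10 animals.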

Test [3] relates to Mus musculus. In words: Reduction in morphine dependence acquisition in CD1 mouse assessed as inhibition of naloxone-precipitated teeth chattering frequency at 5 mg/kg, ip administered 15 mins prior to each morphine challenge relative to control. It is filed as functional. Put shortly:
as §2

The nature of test [4]: Displacement of [3H]-2-BFI from I2 receptor imidazoline binding site in Sprague-Dawley rat brain membranes after 30 mins by liquid scintillation counting. It is filed as cell membranes, Membrane. The gist of the method: as §1
(In a radioligand displacement assay an active substance lowers the binding of a labelled ligand.)

Test [5] in a line: Reduction in morphine dependence expression in CD1 mouse assessed as inhibition of naloxone-precipitated teeth chattering frequency at 10 mg/kg, ip administered acutely 15 mins prior to naloxone challenge relative to control. In kind it is functional, organism-based.
The test system of test [6] is Mus musculus. Nature of the test: Reduction in morphine dependence acquisition in CD1 mouse assessed as inhibition of naloxone-precipitated teeth chattering frequency at 10 mg/kg, ip administered 15 mins prior to each morphine challenge relative to control. In kind it is functional. The gist of the method: as §2
Test [7] has as its system Mus musculus. Nature of the test: Reduction in morphine dependence acquisition in CD1 mouse assessed as inhibition of naloxone-precipitated rearing frequency at 5 mg/kg, ip administered 15 mins prior to each morphine challenge relative to control. It is filed as functional. The gist of the method:
as §2

Test [8] in a line: Reduction in morphine dependence expression in CD1 mouse assessed as inhibition of naloxone-precipitated teeth chattering frequency at 5 mg/kg, ip administered acutely 15 mins prior to naloxone challenge relative to control. It is filed as functional, organism-based.
A short description of test [9]: Reduction in morphine dependence expression in CD1 mouse assessed as inhibition of naloxone-precipitated rearing frequency at 5 mg/kg, ip administered acutely 15 mins prior to naloxone challenge relative to control. In kind it is functional, organism-based.
Test [10] deals with Mus musculus. Nature of the test: Reduction in morphine dependence acquisition in CD1 mouse assessed as inhibition of naloxone-precipitated rearing frequency at 10 mg/kg, ip administered 15 mins prior to each morphine challenge relative to control. It is filed as functional. Put shortly:
as §2

The test system of test [11] is Mus musculus. Nature of the test: Reduction in morphine dependence acquisition in CD1 mouse assessed as inhibition of naloxone-precipitated jumping at 10 mg/kg, ip administered 15 mins prior to each morphine challenge. It is filed as functional, organism-based. Put shortly: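 Acquisition protocol in mice given repeated morphine. Test drug at 5 or 10 mg/kg i.p. was given 15 min before each morphine injection. Withdrawal was then precipitated with naloxone and jumping frequency counted. Data are mean ± SEM of 6–10 animals, compared with the morphine group.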

Test [12] can be described thus: Reduction in morphine dependence expression in CD1 mouse assessed as inhibition of naloxone-precipitated forepaw tremor frequency at 5 mg/kg, ip administered acutely 15 mins prior to naloxone challenge relative to control. In kind it is functional, organism-based.
A short description of test [13]: Reduction in morphine dependence expression in CD1 mouse assessed as inhibition of naloxone-precipitated rearing frequency at 10 mg/kg, ip administered acutely 15 mins prior to naloxone challenge relative to control. It is filed as functional, organism-based.
In test [14] the target is T1, Adrenergic receptor alpha-2 (Rattus norvegicus, UniProt P22086+P19328+P22909).
T1 sequence (P22086 whole entry): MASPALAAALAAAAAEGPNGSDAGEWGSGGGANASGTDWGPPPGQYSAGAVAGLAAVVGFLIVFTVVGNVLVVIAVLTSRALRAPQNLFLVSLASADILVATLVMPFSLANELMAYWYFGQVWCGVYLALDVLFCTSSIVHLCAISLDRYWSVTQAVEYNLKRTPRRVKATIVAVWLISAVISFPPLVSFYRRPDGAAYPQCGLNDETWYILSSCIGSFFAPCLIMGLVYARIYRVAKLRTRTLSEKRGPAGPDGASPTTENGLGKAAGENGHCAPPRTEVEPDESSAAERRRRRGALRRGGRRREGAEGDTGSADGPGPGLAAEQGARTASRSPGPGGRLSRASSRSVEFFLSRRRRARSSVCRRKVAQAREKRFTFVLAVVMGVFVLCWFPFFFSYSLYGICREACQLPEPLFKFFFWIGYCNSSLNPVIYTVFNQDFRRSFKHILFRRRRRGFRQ
T1 sequence (P19328 whole entry): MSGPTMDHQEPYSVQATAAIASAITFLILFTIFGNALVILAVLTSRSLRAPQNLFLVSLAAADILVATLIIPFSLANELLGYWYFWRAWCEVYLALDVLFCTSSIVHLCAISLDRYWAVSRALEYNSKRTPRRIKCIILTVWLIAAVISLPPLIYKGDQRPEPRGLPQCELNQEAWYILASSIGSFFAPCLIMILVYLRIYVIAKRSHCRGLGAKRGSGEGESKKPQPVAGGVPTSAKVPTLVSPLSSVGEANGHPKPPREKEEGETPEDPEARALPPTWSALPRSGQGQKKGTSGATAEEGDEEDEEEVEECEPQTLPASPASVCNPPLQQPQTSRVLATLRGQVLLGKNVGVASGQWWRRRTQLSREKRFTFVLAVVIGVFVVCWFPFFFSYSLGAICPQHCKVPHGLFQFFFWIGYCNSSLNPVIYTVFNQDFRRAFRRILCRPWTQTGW
T1 sequence (P22909 whole entry): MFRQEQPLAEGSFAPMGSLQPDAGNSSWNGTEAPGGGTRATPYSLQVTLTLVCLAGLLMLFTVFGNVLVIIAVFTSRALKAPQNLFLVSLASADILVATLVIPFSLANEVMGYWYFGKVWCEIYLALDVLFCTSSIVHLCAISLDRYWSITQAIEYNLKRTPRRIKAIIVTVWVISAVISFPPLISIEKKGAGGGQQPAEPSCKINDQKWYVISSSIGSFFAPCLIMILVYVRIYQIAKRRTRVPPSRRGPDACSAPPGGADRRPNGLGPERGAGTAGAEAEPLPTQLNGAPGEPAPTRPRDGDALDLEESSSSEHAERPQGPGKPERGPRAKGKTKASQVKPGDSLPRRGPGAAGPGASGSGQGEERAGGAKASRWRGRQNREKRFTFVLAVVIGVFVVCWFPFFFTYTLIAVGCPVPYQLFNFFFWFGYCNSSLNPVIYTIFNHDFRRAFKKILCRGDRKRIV
Nature of the test: Displacement of [3H]-RX 821002 from alpha2-AR in Sprague-Dawley rat brain membranes after 30 mins by liquid scintillation counting. In kind it is cell membranes, Membrane. Put shortly: as §1

The test system of test [15] is Mus musculus. In words: Reduction in morphine dependence acquisition in CD1 mouse assessed as inhibition of naloxone-precipitated forepaw tremor frequency at 10 mg/kg, ip administered 15 mins prior to each morphine challenge relative to control. It is filed as functional. Put shortly:
as §2

Test [16] is described as follows: Reduction in morphine dependence expression in CD1 mouse assessed as inhibition of naloxone-precipitated jumping at 10 mg/kg, ip administered acutely 15 mins prior to naloxone challenge relative to control. It is filed as functional, organism-based.
In test [17] the target is T1, Adrenergic receptor alpha-2. In words: Displacement of [3H]-clonidine from alpha2-AR in rat brain cortical membranes after 45 mins by liquid scintillation counting. It is filed as cell membranes.
Test [18] is described as follows: Displacement of [3H]idazoxan from I2 receptor imidazoline binding site in rabbit kidney membranes after 45 mins by […]. In kind it is cell membranes, Oryctolagus cuniculus, Membrane.

Nischarin, sequence (Q4G017 whole entry): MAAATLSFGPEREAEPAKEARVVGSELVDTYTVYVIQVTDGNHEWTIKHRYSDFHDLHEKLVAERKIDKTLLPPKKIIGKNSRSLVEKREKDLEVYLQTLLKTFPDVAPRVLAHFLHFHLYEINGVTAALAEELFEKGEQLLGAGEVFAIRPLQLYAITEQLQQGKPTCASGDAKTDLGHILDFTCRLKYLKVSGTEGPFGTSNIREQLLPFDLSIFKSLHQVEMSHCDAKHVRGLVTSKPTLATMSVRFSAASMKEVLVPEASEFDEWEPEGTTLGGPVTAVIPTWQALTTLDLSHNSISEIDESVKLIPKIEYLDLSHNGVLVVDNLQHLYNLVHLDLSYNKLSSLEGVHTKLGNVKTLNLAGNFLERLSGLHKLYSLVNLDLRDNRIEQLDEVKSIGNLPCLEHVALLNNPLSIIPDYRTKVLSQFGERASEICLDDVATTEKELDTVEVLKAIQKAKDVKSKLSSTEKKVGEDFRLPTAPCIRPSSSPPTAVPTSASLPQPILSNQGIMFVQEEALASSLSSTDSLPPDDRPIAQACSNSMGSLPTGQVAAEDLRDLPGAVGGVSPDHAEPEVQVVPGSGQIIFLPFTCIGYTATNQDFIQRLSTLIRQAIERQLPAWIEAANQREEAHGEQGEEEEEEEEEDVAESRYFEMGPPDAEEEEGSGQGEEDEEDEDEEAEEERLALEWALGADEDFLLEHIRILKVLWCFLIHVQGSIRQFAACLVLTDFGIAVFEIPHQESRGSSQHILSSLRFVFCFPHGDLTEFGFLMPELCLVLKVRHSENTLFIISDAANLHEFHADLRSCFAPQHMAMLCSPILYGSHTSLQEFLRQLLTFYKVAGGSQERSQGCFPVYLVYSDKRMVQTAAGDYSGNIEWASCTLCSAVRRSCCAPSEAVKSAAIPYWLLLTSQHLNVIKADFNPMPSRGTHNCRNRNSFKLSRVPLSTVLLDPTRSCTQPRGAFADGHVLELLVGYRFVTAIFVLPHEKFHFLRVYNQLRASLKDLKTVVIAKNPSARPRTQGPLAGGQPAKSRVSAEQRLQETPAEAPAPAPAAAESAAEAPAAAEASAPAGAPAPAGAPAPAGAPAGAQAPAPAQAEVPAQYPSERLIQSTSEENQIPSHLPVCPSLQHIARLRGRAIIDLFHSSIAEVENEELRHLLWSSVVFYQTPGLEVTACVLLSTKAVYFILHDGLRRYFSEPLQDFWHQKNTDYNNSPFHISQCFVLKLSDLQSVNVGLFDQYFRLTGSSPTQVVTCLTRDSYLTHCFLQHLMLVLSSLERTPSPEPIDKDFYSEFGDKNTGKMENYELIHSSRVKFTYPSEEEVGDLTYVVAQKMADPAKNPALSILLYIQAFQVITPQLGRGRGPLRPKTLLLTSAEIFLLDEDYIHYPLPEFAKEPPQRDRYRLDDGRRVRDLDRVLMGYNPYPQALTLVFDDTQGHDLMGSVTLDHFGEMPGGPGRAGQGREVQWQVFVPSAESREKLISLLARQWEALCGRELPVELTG

The inhibition is the drop in the measured response relative to a control, in per cent. One may read the Ki as the equilibrium dissociation constant of an inhibitor or competing ligand from its target. Broadly, the inhibition in vivo is the relative decrease from the control value, in per cent. As a reminder, the pKi is the negative decadic logarithm of the Ki, by convention in mol/L. Lower therefore signals a large Ki. For `Cc1ccccc1/C=C/C1=NCCN1`, the inhibition in test [1], in test [5], in test [8], in test [9], in test [12] and in [13] was 50% each time. In addition, in test [16], the inhibition was 90%. At Nischarin, this compound gave a Ki of 0.0178 µM. Besides, the inhibition in vivo at 5 mg/kg in the test on Mus musculus [2], in the test with Mus musculus [3] and with Mus musculus [7] was 34% in each case. The pKi in test [4] is recorded as 9.11; in test [14], less than 6. The inhibition in vivo at 10 mg/kg in the test with Mus musculus [6], in the test with Mus musculus [10] and in the test with Mus musculus [15] was 46% throughout. Further, in the test with Mus musculus [11], the inhibition entry is “Active”.

Regarding `C(=C\c1ccccc1)/C1=NCCN1` [TRACIZOLINE], the values for the pKi in [17] and in test [18] were less than 6 and 8.72, respectively.
